# Arbovirus anti: blocks arbovirus infection; arbovirus infection cell-based antiviral screen; inhibition, % at 10 µM; hit rate 0.37% among 200,000; AID 1251; in the data active means inhibition above about 30%
# ABCB1 inh: human ABCB1 inhibition, ABCG2 as counter-screen; CCRF-Adr cells, JC-1 efflux, flow cytometry; inhibition, % at 6.6 µM; hit rate 0.067% among 190,000; AID 1326; in the data active means inhibition above about 40%;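 further: 0% = vehicle and 100% = reference inhibitor; higher value means more JC-1 retained so stronger ABCB1 efflux block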
# Target sequence (P08183 whole entry, looked up): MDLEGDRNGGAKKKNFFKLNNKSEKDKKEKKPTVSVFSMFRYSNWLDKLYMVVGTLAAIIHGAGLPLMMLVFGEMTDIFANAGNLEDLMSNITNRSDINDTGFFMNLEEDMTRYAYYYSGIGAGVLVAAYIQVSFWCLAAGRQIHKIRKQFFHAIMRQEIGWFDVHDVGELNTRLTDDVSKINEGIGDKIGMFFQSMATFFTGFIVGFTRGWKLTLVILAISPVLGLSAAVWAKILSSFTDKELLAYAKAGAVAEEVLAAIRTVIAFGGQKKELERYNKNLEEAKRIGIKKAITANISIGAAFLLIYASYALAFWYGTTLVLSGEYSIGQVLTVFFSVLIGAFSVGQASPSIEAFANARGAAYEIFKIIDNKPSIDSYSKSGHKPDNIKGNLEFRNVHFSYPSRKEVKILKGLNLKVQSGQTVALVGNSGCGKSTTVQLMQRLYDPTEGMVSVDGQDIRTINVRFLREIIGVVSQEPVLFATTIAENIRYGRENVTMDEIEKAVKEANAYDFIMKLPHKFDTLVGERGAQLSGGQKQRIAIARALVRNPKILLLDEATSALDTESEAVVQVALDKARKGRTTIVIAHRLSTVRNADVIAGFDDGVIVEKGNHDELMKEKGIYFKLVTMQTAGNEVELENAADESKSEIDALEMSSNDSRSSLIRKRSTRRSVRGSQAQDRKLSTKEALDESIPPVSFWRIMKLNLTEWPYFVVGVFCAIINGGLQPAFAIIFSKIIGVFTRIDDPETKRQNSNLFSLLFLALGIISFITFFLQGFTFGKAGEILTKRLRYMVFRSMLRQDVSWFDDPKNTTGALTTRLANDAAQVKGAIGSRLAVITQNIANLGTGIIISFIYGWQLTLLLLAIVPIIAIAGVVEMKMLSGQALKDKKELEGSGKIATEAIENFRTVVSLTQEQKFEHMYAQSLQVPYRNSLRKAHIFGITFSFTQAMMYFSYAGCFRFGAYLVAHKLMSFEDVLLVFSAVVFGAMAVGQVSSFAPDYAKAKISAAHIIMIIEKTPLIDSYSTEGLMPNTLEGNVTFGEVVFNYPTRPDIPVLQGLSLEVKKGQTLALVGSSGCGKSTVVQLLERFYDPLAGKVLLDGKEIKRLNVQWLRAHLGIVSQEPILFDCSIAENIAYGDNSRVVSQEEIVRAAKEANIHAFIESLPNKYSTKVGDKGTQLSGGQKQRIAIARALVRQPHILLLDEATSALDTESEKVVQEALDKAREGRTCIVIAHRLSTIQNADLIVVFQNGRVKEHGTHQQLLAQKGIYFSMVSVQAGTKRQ
# Autophagy mod: modulators of autophagy | MEF GFP-LC3 puncta imaging; test concentration mostly 10 µM | calls only at 10 µM (by protocol) | hit rate 0.98% among 190,000 | AID 463193;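 active means percentage of spot-positive cells more than 3 SD above its plate mean, without a fluorescence outlier flag or 80% toxicity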;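 further: spot-positive cell cutoff set from DMSO-treated cells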
# MT stabilizer: stabilizes microtubules in HeLa cells; % tubulin-high responders, % at 10 µM; HeLa tubulin immunostaining HCS, 24 h; share of cells brighter than vehicle mean+2SD; hit rate 0.83% among 200,000; AID 2205;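 active means plate Z-score above 3 for both tubulin-high and condensed-nucleus cell shares, with cell loss under 80%, at 10 µM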;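 further: anti alpha tubulin signal scored within the nucleus-defined area of each cell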
# b-catenin transl: modulators of beta-catenin nuclear translocation. HeLa beta-catenin nuclear translocation, immunofluorescence imaging. hit rate 0.3% among 190,000. nuclear translocation activity, % at 5 µM;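 active means nuclear translocation activity above 50% at 5 µM, with a well cell count of 50 or more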;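 further: per-cell ratio of nuclear to cytoplasmic median beta-catenin stain intensity; plate controls were DMSO negative control for no effect and GSK-3 inhibitor IX positive control for full effect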
#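 Test system: human HeLa cells, native beta-catenin. Compound dosing: 5 µM primary single dose, 0.1% DMSO, 0.02–20 µM confirmation series. Incubation: compound exposure 24 h at 37°C. Detection: beta-catenin immunostaining with DAPI counterstain, 20x imaging, 6 fields/well. Read-out basis: Nuclear/cytoplasmic beta-catenin signal ratio, % activation.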
# ABCG2 block: human ABCG2 inhibition, ABCB1 as counter-screen | inhibition, % at 6.6 µM | IgMXP3 cells, JC-1 efflux, flow cytometry | Q9UNQ0 | hit rate 0.1% among 190,000;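 active means inhibition above 80%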;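 further: 0% = DMSO and 100% = nicardipine control wells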
#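 System: two drug-resistant human cell lines, ABCG2 and ABCB1; controls: nicardipine high and DMSO low controls; times: 10 min exposure at 25 °C with rotation, no wash; detection: flow cytometry of retained JC-1 fluorescence; read-out basis: percent efflux inhibition, scaled nicardipine 100% to DMSO 0%; doses: one concentration, 6.6 µM final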
# Starred values were filed as active, the others as inactive; i = inactive; ? = inconclusive; · = no result shown; + = active, no number. An excerpt weighted towards active compounds, which were near 2.1% of everything screened.
SMILES,Arbovirus anti,ABCB1 inh,Autophagy mod,MT stabilizer,b-catenin transl,ABCG2 block
Cc1ccc(-c2csc(NC(=O)c3cccc(S(=O)(=O)N4CCN(C)CC4)c3)n2)cc1,35*,-3,i,3,0,-4
Fc1ccc(COc2ccc3ccccc3c2CNc2nn[nH]n2)cc1,2,0,i,4,9,0
Cc1ccccc1OCC(=O)NNC(=O)Nc1ccc(Cl)cc1,-13,0,i,3,76*,0
Cc1ccc(/C=C/C(=O)N2CCc3ccccc32)o1,1,1,i,10*,·,7
COc1ccc(Nc2nc(N3CCCCC3)c3ccccc3n2)cc1,-39,2,i,2,1,4
COc1ccc(-c2n[nH]c(C)c2-c2cscn2)c(O)c1,·,·,·,·,-1,·
CNC(=S)N1N=C(c2ccc(C)cc2)CC1c1cc(OC)ccc1OC (stereo not given),-17,0,i,12*,1,4
CC1(C)CC(=O)C2=C(C1)OC(N)=C(C#N)C2c1cn(-c2ccccc2)nc1-c1ccc(F)cc1 (stereo not given),8,1,+,6,-2,0
COc1ccccc1-c1nnc(SCC(=O)NCc2ccco2)n1N,4,1,i,4,1,8
CC1CCN(C(=O)CN2C(=O)C(=O)c3ccccc32)CC1,-10,0,+,2,·,3
COc1ccc(/C=C2\CCn3c2nc2cc(C(=O)O)ccc2c3=O)cc1OC,·,·,·,·,1,·
O=C(/C=C/c1ccc2c(c1)OCCCO2)c1ccc2ccccc2c1O,32*,1,i,1,0,13
COc1ccc(/C=C/C(=O)Nc2ccccc2C(=O)N2CCCC2)cc1,2,-4,i,1,-1,-5
Cc1cccc(NC(=S)N(Cc2ccc(Cl)cc2)Cc2ccc(C(=O)O)cc2)c1,0,0,+,4,1,2
COCCCN(C(C)=O)c1nc(-c2ccc(OC)cc2)cs1,-30,0,i,23*,0,2
CCOc1ccc(Br)cc1S(=O)(=O)Nc1ccc(Cl)c(S(=O)(=O)N(CC)c2ccccc2)c1,-21,0,i,2,1,0
Cc1cccc(NC(=S)N(c2ccccc2)C(C)C)c1C,-1,0,i,2,2,5
Cc1ccc(-n2cccc2/C=C2\C(=N)N3N=C(c4ccco4)SC3=NC2=O)cc1,46*,0,i,2,2,1
COc1ccc(-n2c(O)c(C=Nc3ccccc3)c3ccccc3c2=O)cc1OC,·,·,·,·,-1,·
COc1ccc(C(=O)NC(Nc2ccc(C)cc2)C(Cl)(Cl)Cl)cc1 (stereo not given),2,5,i,1,·,60
Cc1cc(C)c2c(n1)sc1c(=O)n(CC(=O)c3ccccc3)cnc12,·,·,·,·,1,·
CC1=NNC(=O)C1CCC(=O)N/N=C/C=C/c1ccccc1 (stereo not given),-3,0,i,4,-3,-2
CC(C)(c1ccccc1)c1ccc(OCC(O)CNC2CCN(Cc3ccccc3)CC2)cc1 (stereo not given),-29,1,+,48,?,2
c1ccc(C2CC(c3cccs3)=NN2c2ccccc2)cc1 (stereo not given),·,·,·,·,9,·
Clc1ccc(/C=N/NC2=Nc3cccc4cccc2c34)cc1,-17,-1,+,7,0,-7
SMILES,Arbovirus anti,ABCB1 inh,Autophagy mod,MT stabilizer,b-catenin transl,ABCG2 block
O=C1C2CCCN2C(c2ccccc2)N1c1cccc(Cl)c1 (stereo not given),0,0,i,3,·,0
CN(C)S(=O)(=O)c1ccc(Cl)c(NC(=O)CN2CCc3ccccc3C2)c1,25,0,i,2,-1,9
COc1cc(OC)cc(C(=O)Nc2ccc(-c3nc4ccccc4o3)cc2)c1,-6,1,+,26,-1,33
O=C(C1=C[C@H](c2ccccc2)C[C@H](OCc2ccc(CO)cc2)O1)N1CCN(Cc2ccccc2)CC1,-1,3,i,4,-1,7
COc1ccc(N2CCN(C(=O)c3ccc(CS(=O)(=O)c4ccc(OC)cc4)o3)CC2)cc1,3,2,i,5,·,2
COc1cc(C(=O)Nc2nc(-c3ccc(C)cc3)cs2)ccc1OCC(=O)N1CCOCC1,91*,-1,i,4,·,-21
CCN1CCN(C(=O)c2oc(=O)c3ccccc3c2-c2ccc(C)cc2)CC1,-3,-2,i,3,-2,-2
COc1ccc(OC)c(-c2cc(C(=O)Nc3cc(C)on3)no2)c1,-10,0,i,5,0,17
CCCCn1nc(-c2ccccc2)c2nc3ccccc3nc21,7,6,+,2,0,6
Cc1nc2c(C(=O)NCCc3ccccc3Cl)c[nH]n2c(=O)c1Cl,60*,-3,i,4,-1,-9
Cc1nc(SCC(=O)NCc2ccco2)c2c3c(sc2n1)CCCC3,-27,1,i,7,-1,1
CCCCCCOc1ccc(/C=c2\s/c(=C(/C#N)C(=O)NCc3ccco3)n(-c3ccccc3)c2=O)cc1,-5,0,+,1,-1,0
COc1ccc(S(=O)(=O)NCC2CCCN(C(=O)c3sccc3C)C2)cc1 (stereo not given),-1,0,+,1,-2,2
O=C(N/N=C/c1ccc2c(c1)OCO2)c1ccc2c(c1)OCCO2,-30,0,i,12*,·,10
N#CC1=C(SCC(=O)c2ccc(Cl)cc2)NC2=C(C(=O)CCC2)C1c1ccco1 (stereo not given),-25,0,·,·,83*,2
c1ccc(CNc2nc3ccccc3[nH]2)cc1,-8,0,i,8,-2,1
O=C(Cc1csc(Nc2nc(=S)[nH]c3ccccc23)n1)NCc1cccc(Cl)c1,-3,0,i,4,·,2
COc1ccc(-c2ccc(/C=N/NC(=O)c3cccnc3)o2)c([N+](=O)[O-])c1,-5,1,+,3,-2,33
COc1cc(C2C(C#N)=C(N)Oc3cc4c(cc32)OCO4)cc(OC)c1OC (stereo not given),-19,0,i,9,51*,1
Cc1cc(/C=C(/C#N)c2nc3ccccc3[nH]2)c(C)n1-c1cc(C(=O)O)cc(C(=O)O)c1,-4,0,i,2,2,0
O=[N+]([O-])c1cccc(/C=C/c2nc(C=Nc3ccc4ccccc4c3)c(O)o2)c1,-19,3,+,6,·,2
COCCSc1nnc(NC(=O)C2CCCCC2)s1,32*,1,i,5,-2,5
N#Cc1c(-c2ccccc2F)cc(C2CC2)nc1SCC(=O)c1cccs1,11,0,+,7,-3,10

# Screening data: PubChem, several laboratories
